Measured values published in ChEMBL document CHEMBL1154674, “Synthesis and evaluation of three 18F-labeled aminophenylbenzothiazoles as amyloid imaging agents” (J Med Chem, 2009).

Biological target: Amyloid-beta precursor protein (Homo sapiens, UniProt P05067)
Assay: Displacement of [125I]IMPY from beta-amyloid plaques in Alzheimer's disease patient brain homogenate
Type: tissue-based
In short: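 Test compound was added at 10^-5–10^-10 M, serially diluted in PBS containing 0.1% BSA. Nonspecific binding was defined with 600 nM unlabeled IMPY. Incubation was 37 °C for 2 h, followed by GF/B vacuum filtration, PBS washes and γ counting. Ki came from nonlinear regression.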

Chain of Amyloid-beta precursor protein (P05067 whole entry): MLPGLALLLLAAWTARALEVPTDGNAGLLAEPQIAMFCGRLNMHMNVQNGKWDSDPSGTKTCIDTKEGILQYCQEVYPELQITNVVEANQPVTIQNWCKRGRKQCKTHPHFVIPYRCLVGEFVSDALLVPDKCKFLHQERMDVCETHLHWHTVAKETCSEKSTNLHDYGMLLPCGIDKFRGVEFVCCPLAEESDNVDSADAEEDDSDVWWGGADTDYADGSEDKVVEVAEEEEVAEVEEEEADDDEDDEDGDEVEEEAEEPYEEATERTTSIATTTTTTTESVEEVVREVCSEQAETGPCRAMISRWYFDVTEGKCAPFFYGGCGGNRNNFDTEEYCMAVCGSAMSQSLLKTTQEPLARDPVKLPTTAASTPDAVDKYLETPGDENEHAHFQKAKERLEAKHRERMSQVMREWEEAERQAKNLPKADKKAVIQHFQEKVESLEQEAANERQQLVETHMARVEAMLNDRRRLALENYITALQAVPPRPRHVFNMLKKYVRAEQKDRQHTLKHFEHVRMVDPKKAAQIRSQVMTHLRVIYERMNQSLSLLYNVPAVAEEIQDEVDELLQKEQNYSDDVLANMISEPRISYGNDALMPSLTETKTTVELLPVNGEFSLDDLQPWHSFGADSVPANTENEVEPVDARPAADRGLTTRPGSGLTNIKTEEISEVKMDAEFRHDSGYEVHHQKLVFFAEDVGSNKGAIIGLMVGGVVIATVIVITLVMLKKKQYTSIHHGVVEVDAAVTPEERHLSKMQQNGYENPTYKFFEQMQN

Compound	Ki
Nc1ccc2nc(-c3ccc(F)cc3)sc2c1	10 nM
CN(C)c1ccc2nc(-c3ccc(F)cc3)sc2c1	3.8 nM
